From ChEMBL document CHEMBL2086388, “Antihyperglycemic effect of syringaldehyde in streptozotocin-induced diabetic rats” (2012)
Calls of active or inactive are those of the source. No cut-off for these calls is given here.

What was measured:
Rattus norvegicus [1] = test: Antihyperglycemic activity in STZ-induced diabetic rats assessed as reduction in plasma glucose levels at 100 mg/kg, po; assay type: functional
Rattus norvegicus [2] = test: Antihyperglycemic activity in Wistar rats assessed as reduction in plasma glucose levels at 7.2 mg/kg, iv administered as bolus dose measured after 60 mins; assay type: functional; set-up: scale not given: the % may be the effect or the level left
Method in brief: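 Normal fasted Wistar rats, n=8. Compound in saline given iv at 7.2 mg/kg. Tail-vein plasma glucose taken under pentobarbital anesthesia. Lowering expressed as percent decrease from the initial glucose value.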

Rattus norvegicus [3] = test: Antihyperglycemic activity in iv dosed STZ-induced diabetic Wistar rats assessed as reduction in plasma glucose levels administered as bolus dose measured after 60 mins; assay type: functional, organism-based
Method in brief: (§1)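 Fasted rats made diabetic with STZ 60 mg/kg iv (plasma glucose ≥20 mmol/L plus polyuria) and used 2 weeks later. Compound dissolved in normal saline and given as an iv bolus over 1.8–7.2 mg/kg; controls got saline. Tail-vein plasma glucose measured at 60 min under pentobarbital 30 mg/kg ip. Activity = [(Gi−Gt)/Gi]×100%. n=8.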

Rattus norvegicus [4] = test: Antihyperglycemic activity in Wistar rats assessed as reduction in plasma glucose levels at 7.2 mg/kg, iv administered 30 mins prior to glucose challenge measured after 120 mins; assay type: functional, organism-based; set-up: dose 7.2 mg/kg
Method in brief: (§2)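 IV glucose challenge in pentobarbital-anesthetized (30 mg/kg ip) Wistar rats. Compound 7.2 mg/kg or saline injected into the tail vein; 30 min later the 0-min sample was drawn. Glucose 60.0 mg/kg then given via the femoral vein. Tail-vein plasma glucose measured at 5–120 min and compared with the vehicle group at each time. n=8.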

Rattus norvegicus [5] = test: Antihyperglycemic activity in Wistar rats assessed as reduction in plasma glucose levels at 7.2 mg/kg, iv administered 30 mins prior to glucose challenge measured after 30 mins; assay type: functional, organism-based; set-up: dose 7.2 mg/kg; method in brief: as §2
Rattus norvegicus [6] = test: Antihyperglycemic activity in Wistar rats assessed as reduction in plasma glucose levels at 7.2 mg/kg, iv administered 30 mins prior to glucose challenge measured after 5 mins; assay type: functional, organism-based; set-up: dose 7.2 mg/kg; method in brief: as §2
Rattus norvegicus [7] = test: Antihyperglycemic activity in STZ-induced diabetic Wistar rats assessed as reduction in plasma glucose levels at 1.8 mg/kg, iv administered as bolus dose measured after 60 mins; assay type: functional; set-up: scale not given: the % may be the effect or the level left; method in brief: as §1
Rattus norvegicus [8] = test: Antidiabetic activity in STZ-induced diabetic Wistar rats assessed as increase in response to exogenous insulin at 7.2 mg/kg, iv tid for 3 days; assay type: functional, organism-based; set-up: dose 7.2 mg/kg
Method in brief: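 STZ-diabetic rats (STZ 60 mg/kg iv, glucose ≥20 mmol/L, used 2 weeks later) first given long-acting human insulin 1 IU/kg once daily. Compound or saline then given iv three times daily for 3 days. Challenge was short-acting human insulin iv 0.1–1.0 IU/kg. Femoral-vein blood taken at 30 min for plasma glucose. n=8 per group, means ± SE.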

Rattus norvegicus [9] = test: Antihyperglycemic activity in STZ-induced diabetic Wistar rats assessed as reduction in plasma glucose levels at 7.2 mg/kg, iv administered as bolus dose measured after 60 mins; assay type: functional; conditions: 1 h; method in brief: as §1
L6 = test: Induction of glucose uptake in rat L6 cells after 60 mins by 2-NBDG fluorescence assay; assay type: functional, cell-based
Method in brief: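 Rat L6 cells grown 48 h, trypsinized, 1×10^6 cells/mL. Cells incubated in PBS with 0.2 mM 2-NBDG plus compound or vehicle, 37 °C, 60 min in the dark. Then washed three times with cold PBS. Fluorescence read at ex 488/em 520 nm. Eight experiments per group, means ± SEM.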

Row | Structure (SMILES) | Emax at 100 mg/kg (Rattus norvegicus [1]) | Activity (Rattus norvegicus [2]) | Activity (Rattus norvegicus [3]) | Activity (Rattus norvegicus [4]) | Activity (Rattus norvegicus [5]) | Activity (Rattus norvegicus [6]) | Activity (Rattus norvegicus [7]) | Activity (Rattus norvegicus [8]) | Emax at 7.2 mg/kg (Rattus norvegicus [9]) | Activity (L6)
1 | CN(C)C(=N)NC(=N)N [METFORMIN] | 32% | – | – | – | – | – | – | – | – | –
2 | COc1cc(C=O)cc(OC)c1O [SYRINGALDEHYDE] | – | 25.93% | Dose-dependent effect | inactive | Active | Active | 11.08% | Active | 31.3% | Dose-dependent effect
